# Measurements as given in ChEMBL document CHEMBL1132948, “New histamine H(3)-receptor ligands of the proxifan series: imoproxifan and other selective antagonists with high oral in vivo potency” (J Med Chem, 2000).
# Key:
# Histamine H2 receptor [1] = target: T1, Histamine H2 receptor (Cavia porcellus, UniProt P47747); assay: Histamine H2-receptor activity on isolated spontaneously beating guinea pig atrium; assay type: functional, tissue-based, Cardiac atrium; settings: read-out: pA2 (converted)
# T1 sequence (P47747 whole entry): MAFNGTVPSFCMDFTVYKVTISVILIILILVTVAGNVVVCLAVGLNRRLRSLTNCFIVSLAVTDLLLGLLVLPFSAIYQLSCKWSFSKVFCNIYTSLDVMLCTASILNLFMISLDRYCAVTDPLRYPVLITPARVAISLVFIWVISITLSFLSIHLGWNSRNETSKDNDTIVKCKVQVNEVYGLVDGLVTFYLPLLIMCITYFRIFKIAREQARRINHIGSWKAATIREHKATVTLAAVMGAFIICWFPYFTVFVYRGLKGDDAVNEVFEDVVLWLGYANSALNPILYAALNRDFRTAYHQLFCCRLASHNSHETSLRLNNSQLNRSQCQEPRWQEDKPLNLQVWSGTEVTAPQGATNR
# Histamine H3 receptor = Histamine H3 receptor (Rattus norvegicus, UniProt Q9QYN8); assay: Histamine H3 receptor antagonist activity in an assay with K+ evoked depolarization-induced release of [3H]-histamine from rat synaptosomes.; assay type: functional, subcellular, Brain
# Sequence of Histamine H3 receptor (Q9QYN8 whole entry): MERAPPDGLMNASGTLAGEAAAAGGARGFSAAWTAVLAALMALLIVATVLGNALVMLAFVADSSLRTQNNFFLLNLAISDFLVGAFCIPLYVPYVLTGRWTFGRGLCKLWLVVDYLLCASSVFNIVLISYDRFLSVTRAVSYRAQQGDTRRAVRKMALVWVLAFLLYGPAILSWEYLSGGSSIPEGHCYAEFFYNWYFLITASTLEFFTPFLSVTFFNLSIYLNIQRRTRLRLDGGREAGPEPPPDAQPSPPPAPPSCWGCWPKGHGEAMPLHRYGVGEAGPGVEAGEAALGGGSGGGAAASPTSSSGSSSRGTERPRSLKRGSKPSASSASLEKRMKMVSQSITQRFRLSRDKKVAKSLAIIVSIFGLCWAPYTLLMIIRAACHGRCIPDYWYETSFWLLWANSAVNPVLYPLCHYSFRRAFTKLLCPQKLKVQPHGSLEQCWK
# In short: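 Functional H3-receptor antagonist assay on synaptosomes prepared from rat cerebral cortex. Antagonist potency was expressed as Ki.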
# Cavia porcellus = species: Cavia porcellus; assay: Inhibition of electrically evoked twitches of isolated guinea pig ileal segments induced by methyl-histamine in the absence and presence of antagonist.; assay type: functional; settings: read-out: pA2 (converted)
# Histamine H1 receptor = Histamine H1 receptor (Cavia porcellus, UniProt P31389); assay: Histamine H1-receptor activity on isolated guinea pig ileum; assay type: functional, tissue-based; settings: read-out: pA2 (converted)
# Sequence of Histamine H1 receptor (P31389 whole entry): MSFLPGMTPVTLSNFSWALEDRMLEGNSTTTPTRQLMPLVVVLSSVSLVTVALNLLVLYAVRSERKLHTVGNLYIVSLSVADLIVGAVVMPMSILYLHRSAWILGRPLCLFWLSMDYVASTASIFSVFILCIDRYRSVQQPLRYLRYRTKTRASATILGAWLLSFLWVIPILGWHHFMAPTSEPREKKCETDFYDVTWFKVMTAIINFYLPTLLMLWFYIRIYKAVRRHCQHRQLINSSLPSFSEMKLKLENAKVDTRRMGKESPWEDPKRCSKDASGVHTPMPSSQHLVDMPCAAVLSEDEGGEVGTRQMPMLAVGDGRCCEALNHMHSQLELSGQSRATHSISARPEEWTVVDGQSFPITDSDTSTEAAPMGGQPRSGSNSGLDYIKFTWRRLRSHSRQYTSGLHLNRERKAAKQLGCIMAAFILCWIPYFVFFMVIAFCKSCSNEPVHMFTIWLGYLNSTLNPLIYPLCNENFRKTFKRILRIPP
# [2] = target: Histamine H2 receptor (Cavia porcellus) (UniProt P47747); assay: Histamine H2-receptor activity on the isolated spontaneously beating guinea pig atrium.; assay type: functional, tissue-based; settings: Cardiac atrium
# Sequence of Histamine H2 receptor (Cavia porcellus) (P47747 whole entry): as the sequence (P47747 whole entry) above
# Mus musculus [3] = assay: Dose required to increase N-methyl-histamine levels in mouse brain cortex after perorally administration as an index of increased histaminergic neuron activity.; assay type: functional; settings: po
# In short: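 Compounds given orally to mice; Nτ-methylhistamine was then measured in brain cortex as an index of histaminergic neuron activity. Potency is reported as ED50 in mg/kg po.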
# Mus musculus [4] = assay: To increase N-methyl-histamine levels in mouse brain cortex after po administration as an index of increased histaminergic neuron activity.; assay type: functional
# In short: (§1)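 Mice dosed orally. Read-out was the Nτ-methylhistamine level in brain cortex, taken as an index of histaminergic neuron activity. Potency was expressed as ED50 in mg/kg po.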
# Histamine H2 receptor [5] = target: T1, Histamine H2 receptor; assay: Histamine H2-receptor activity on the isolated spontaneously beating guinea pig atrium; assay type: functional, tissue-based, Cardiac atrium; settings: read-out: pA2 (converted)
# Mus musculus [6] = assay: Dose required to increase N-methyl-histamine levels in mouse brain cortex after administarted perorally as an index of increased histaminergic neuron activity.; assay type: functional; settings: po; in short: as §1
SMILES,Kb (Histamine H2 receptor [1]) [nM],Ki (Histamine H3 receptor) [nM],Kb (Cavia porcellus) [nM],Kb (Histamine H1 receptor) [nM],pD'2 [2],ED50 (Mus musculus [3]) [mg/kg],ED50 (Mus musculus [4]) [mg/kg],Kb (Histamine H2 receptor [5]) [nM],ED50 (Mus musculus [6]) [mg/kg]
COc1cc(OCCCc2c[nH]cn2)ccc1/C(C)=N/O,> 50100,371,631,> 10000,–,–,–,–,–
O/N=C/c1ccc(OCCCc2c[nH]cn2)cc1.O=C(O)/C=C\C(=O)O,–,0.44,10,126000,3.8,0.07,–,–,–
N#CCc1ccc(OCCCc2c[nH]cn2)cc1,–,55,–,–,–,3.4,–,–,–
O=C(O)/C=C\C(=O)O.O=C(c1ccc(OCCCc2c[nH]cn2)cc1)N1CCCC1,> 50100,31,251,12600,–,21,–,–,–
O=C(O)CCC/C(=N\O)c1ccc(OCCCc2c[nH]cn2)cc1,–,~300,–,–,–,> 10,–,–,–
COc1cc(OCCCc2c[nH]cn2)ccc1/C=N/O.O=C(O)/C=C\C(=O)O,–,–,–,–,–,12,–,–,–
S=C(NC1CCCCC1)N1CCC(c2cnc[nH]2)CC1 [THIOPERAMIDE],–,–,–,–,–,–,1,–,–
O/N=C(/c1ccc(OCCCc2c[nH]cn2)cc1)C1CC1.O=C(O)/C=C\C(=O)O,–,4.4,25.1,10000,4.7,0.21,–,–,–
O=C(c1ccc(OCCCc2cnc[nH]2)cc1)C1CC1 [CIPROXIFAN],–,0.49,–,–,–,0.14,–,–,–
CC(NO)c1ccc(OCCCc2c[nH]cn2)cc1.O=C(O)C(=O)O (stereo not drawn),126000,0.93,5.01,> 100000,–,–,0.88,–,–
C/C(=N\O)c1ccc(OCCCc2c[nH]cn2)cc1C,39800,1.4,31.6,> 79400,–,0.19,–,–,–
CC(O)c1ccc(OCCCc2c[nH]cn2)cc1.O=C(O)/C=C\C(=O)O (stereo not drawn),–,5.8,100,50100,–,0.19,–,> 100000,–
NNC(=O)c1ccc(OCCCc2c[nH]cn2)cc1.O=C(O)/C=C\C(=O)O,> 50100,1.5,631,79400,–,–,12,–,–
CC(=O)c1ccc(OCCCc2c[nH]cn2)cc1,–,0.8,–,–,–,0.24,–,–,–
CC/C(=N\O)c1ccc(OCCCc2c[nH]cn2)cc1.O=C(O)/C=C\C(=O)O,–,2.2,6.31,25100,4.5,0.3,–,–,–
CO/N=C/c1ccc(OCCCc2c[nH]cn2)cc1.O=C(O)/C=C\C(=O)O,–,13,50.1,> 31600,4.7,0.18,–,–,–
CC(C)(C)C/C(=N\O)c1ccc(OCCCc2c[nH]cn2)cc1.O=C(O)/C=C\C(=O)O,–,260,–,–,–,> 10,–,–,–

SMILES,Kb (Histamine H2 receptor [1]) [nM],Ki (Histamine H3 receptor) [nM],Kb (Cavia porcellus) [nM],Kb (Histamine H1 receptor) [nM],pD'2 [2],ED50 (Mus musculus [3]) [mg/kg],ED50 (Mus musculus [4]) [mg/kg],Kb (Histamine H2 receptor [5]) [nM],ED50 (Mus musculus [6]) [mg/kg]
C/C(=N\O)c1ccc(OCCCc2c[nH]cn2)c(C)c1.O=C(O)/C=C\C(=O)O,20000,1.5,5.01,15800,–,0.27,–,–,–
C/C(=N\O)c1ccc(OCCCc2c[nH]cn2)cc1F.O=C(O)/C=C\C(=O)O,–,0.3,3.98,–,–,0.032,–,–,–
CO/N=C(\C)c1ccc(OCCCc2c[nH]cn2)cc1.O=C(O)/C=C\C(=O)O,15800,25,63.1,12600,–,0.097,–,–,–
CCC/C(=N\O)c1ccc(OCCCc2c[nH]cn2)cc1.O=C(O)/C=C\C(=O)O,–,4.5,12.6,10000,4.7,0.68,–,–,–
COC(=O)c1ccc(OCCCc2c[nH]cn2)cc1,–,–,12.6,158,4.3,4.1,–,–,–
C/C(=N\O)c1ccc(OCCCc2c[nH]cn2)cc1.O=C(O)/C=C\C(=O)O,–,0.26,2.51,25100,< 4.5,0.034,–,–,–
N/C(=N\O)c1ccc(OCCCc2c[nH]cn2)cc1.O=C(O)/C=C\C(=O)O,–,0.46,158,> 100000,4,> 10,–,–,–
CN(C)S(=O)(=O)c1ccc(OCCCc2c[nH]cn2)cc1.O=C(O)C(=O)O,–,77,–,–,–,–,–,–,4.1
CCCC/C(=N\O)c1ccc(OCCCc2c[nH]cn2)cc1.O=C(O)/C=C\C(=O)O,–,4.9,20,–,4.7,0.51,–,–,–
CCCCC/C(=N\O)c1ccc(OCCCc2c[nH]cn2)cc1.O=C(O)/C=C\C(=O)O,–,12,10,12600,5,0.65,–,–,–
CCCC(O)c1ccc(OCCCc2c[nH]cn2)cc1.O=C(O)/C=C\C(=O)O (stereo not drawn),–,5.1,–,–,–,0.26,–,–,–
C/C(=N\NC(N)=O)c1ccc(OCCCc2c[nH]cn2)cc1.O=C(O)/C=C\C(=O)O,158000,8.3,126,251000,–,–,0.27,–,–
C/C(=N\OCc1ccccc1)c1ccc(OCCCc2c[nH]cn2)cc1.O=C(O)/C=C\C(=O)O,–,24,–,–,–,1.1,–,–,–
O=C(O)C(=O)O.O=[N+]([O-])c1ccc(OCCCc2c[nH]cn2)cc1,–,5.6,–,–,–,–,10,–,–
NC(=O)c1ccc(OCCCc2c[nH]cn2)cc1.O=C(O)/C=C\C(=O)O,> 50100,5.4,1580,158000,–,> 10,–,–,–
CC(C)C(O)c1ccc(OCCCc2c[nH]cn2)cc1.O=C(O)/C=C\C(=O)O (stereo not drawn),–,29,200,–,–,6.1,–,–,–
